ChEMBL document CHEMBL3525985, “Regiospecificity and stereospecificity of human UDP-glucuronosyltransferases in the glucuronidation of estriol, 16-epiestriol, 17-epiestriol, and 13-epiestradiol” (Drug Metab Dispos, 2013)
Each block holds one molecule with its values, some of them ahead of it.

Tests used:
Type in all cases: ADME
Conditions in all cases: recombinant enzyme
[1] = molecular target: T1, UDP-glucuronosyltransferase 1A1 (Homo sapiens, UniProt P22309); assay: Drug metabolism assessed as recombinant human C-terminal His-tagged UGT1A1-mediated 17-epiestriol-3-glucuronide formation at 200 uM after 15 to 60 mins by HPLC analysis in presence of UDPGA
T1 sequence (P22309 whole entry): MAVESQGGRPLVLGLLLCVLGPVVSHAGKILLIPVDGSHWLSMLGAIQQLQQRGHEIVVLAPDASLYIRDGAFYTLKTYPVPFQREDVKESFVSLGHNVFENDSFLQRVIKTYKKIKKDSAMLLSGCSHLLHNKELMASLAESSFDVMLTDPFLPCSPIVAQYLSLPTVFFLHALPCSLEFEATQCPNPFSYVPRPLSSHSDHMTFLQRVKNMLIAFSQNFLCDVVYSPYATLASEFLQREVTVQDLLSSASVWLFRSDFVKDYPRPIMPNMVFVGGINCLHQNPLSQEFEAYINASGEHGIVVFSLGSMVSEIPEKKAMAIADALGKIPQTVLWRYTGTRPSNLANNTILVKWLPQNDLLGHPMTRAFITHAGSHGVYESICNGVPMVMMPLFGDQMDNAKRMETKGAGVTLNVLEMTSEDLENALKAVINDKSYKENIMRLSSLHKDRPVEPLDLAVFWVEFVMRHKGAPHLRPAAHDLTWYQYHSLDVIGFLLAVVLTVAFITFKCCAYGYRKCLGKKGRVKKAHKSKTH
Summary of the method: (§1)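 Screening at a single substrate concentration of 200 μM, in triplicate. The reaction used 5 or 50 µg of UGT-enriched insect cell membranes in 50 mM phosphate pH 7.4 with 10 mM MgCl₂ and 5 mM UDPGA, 10% final DMSO. Incubation was 15–60 min at 37°C. Perchloric acid stopped the reaction and supernatants were analysed by HPLC. Controls lacked UDPGA. Rates were normalized to relative UGT expression level.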

[2] = molecular target: T2, UDP-glucuronosyltransferase 2B7 (Homo sapiens, UniProt P16662); assay: Drug metabolism assessed as recombinant human C-terminal His-tagged UGT2B7-mediated 17-epiestriol-17-glucuronide formation at 200 uM after 15 to 60 mins by HPLC analysis in presence of UDPGA
T2 sequence (P16662 whole entry): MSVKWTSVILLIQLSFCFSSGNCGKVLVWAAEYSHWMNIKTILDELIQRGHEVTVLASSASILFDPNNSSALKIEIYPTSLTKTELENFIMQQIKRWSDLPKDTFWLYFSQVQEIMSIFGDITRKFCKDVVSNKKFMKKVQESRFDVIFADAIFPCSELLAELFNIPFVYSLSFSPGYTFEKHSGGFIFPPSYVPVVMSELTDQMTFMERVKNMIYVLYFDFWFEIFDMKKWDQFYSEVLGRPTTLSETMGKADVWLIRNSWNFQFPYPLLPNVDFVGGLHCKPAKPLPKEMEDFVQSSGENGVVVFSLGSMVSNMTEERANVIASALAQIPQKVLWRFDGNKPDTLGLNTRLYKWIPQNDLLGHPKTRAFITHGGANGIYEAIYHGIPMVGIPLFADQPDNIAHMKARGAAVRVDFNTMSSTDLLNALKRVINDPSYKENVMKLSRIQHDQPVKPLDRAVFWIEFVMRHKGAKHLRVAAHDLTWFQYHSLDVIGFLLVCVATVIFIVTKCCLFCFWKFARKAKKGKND
Summary of the method: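 Membranes (5 or 50 µg) from insect cells expressing His-tagged UGT2B7, with 200 µM aglycone in 50 mM phosphate pH 7.4, 10 mM MgCl₂, 5 mM UDPGA and 10% DMSO (final), 15–60 min at 37°C. Stopped with perchloric acid on ice, supernatant run on HPLC. Done in triplicate with no-UDPGA controls; rates normalized to relative UGT expression.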

[3] = molecular target: T3, UDP-glucuronosyltransferase 2B17 (Homo sapiens, UniProt O75795); assay: Drug metabolism assessed as recombinant human C-terminal His-tagged UGT2B17-mediated 13-epiestradiol-17-glucuronide formation at 200 uM after 15 to 60 mins by HPLC analysis in presence of UDPGA; summary of the method: as §1
T3 sequence (O75795 whole entry): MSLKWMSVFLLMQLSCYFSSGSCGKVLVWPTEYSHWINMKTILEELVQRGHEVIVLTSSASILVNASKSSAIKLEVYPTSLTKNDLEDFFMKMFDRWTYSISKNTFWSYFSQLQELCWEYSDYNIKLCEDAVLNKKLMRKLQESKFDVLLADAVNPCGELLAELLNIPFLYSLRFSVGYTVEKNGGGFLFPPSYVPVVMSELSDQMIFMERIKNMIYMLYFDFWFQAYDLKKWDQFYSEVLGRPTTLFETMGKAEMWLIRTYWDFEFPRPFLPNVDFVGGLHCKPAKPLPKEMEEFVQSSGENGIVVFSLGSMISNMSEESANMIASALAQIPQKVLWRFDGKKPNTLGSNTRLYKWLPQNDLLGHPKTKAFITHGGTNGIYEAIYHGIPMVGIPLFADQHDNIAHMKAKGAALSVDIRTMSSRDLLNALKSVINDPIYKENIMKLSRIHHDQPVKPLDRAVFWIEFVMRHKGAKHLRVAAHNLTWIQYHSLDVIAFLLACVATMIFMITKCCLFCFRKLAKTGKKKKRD

[4] = molecular target: T4, UDP-glucuronosyltransferase 2B4 (Homo sapiens, UniProt P06133); assay: Drug metabolism assessed as recombinant human C-terminal His-tagged UGT2B4-mediated estriol-16-glucuronide formation after 15 to 60 mins by Michaelis-Menten equation analysis in presence of UDPGA
T4 sequence (P06133 whole entry): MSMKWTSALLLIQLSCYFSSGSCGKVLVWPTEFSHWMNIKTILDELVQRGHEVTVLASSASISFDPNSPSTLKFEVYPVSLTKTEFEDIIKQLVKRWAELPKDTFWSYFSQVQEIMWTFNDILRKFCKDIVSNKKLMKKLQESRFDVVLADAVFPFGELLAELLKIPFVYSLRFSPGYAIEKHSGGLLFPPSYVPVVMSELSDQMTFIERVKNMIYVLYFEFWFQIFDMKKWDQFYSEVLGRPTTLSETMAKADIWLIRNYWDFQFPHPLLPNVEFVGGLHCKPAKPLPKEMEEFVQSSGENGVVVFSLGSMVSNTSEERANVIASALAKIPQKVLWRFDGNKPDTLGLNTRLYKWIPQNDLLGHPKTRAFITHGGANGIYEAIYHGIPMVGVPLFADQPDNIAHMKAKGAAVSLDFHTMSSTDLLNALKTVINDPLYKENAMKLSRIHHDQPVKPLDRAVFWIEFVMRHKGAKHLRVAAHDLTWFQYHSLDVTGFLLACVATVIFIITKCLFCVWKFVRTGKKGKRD

Drug metabolism [1]: metabolite_detected
Drug metabolism [2]: metabolite_detected
SMILES: C[C@]12CC[C@@H]3c4ccc(O)cc4CC[C@H]3[C@@H]1C[C@@H](O)[C@H]2O

Drug metabolism [3]: metabolite_detected
SMILES: C[C@@]12CC[C@@H]3c4ccc(O)cc4CC[C@H]3[C@@H]1CC[C@@H]2O

Drug metabolism [4]: 4 pmol/min/mg
SMILES: C[C@]12CC[C@@H]3c4ccc(O)cc4CC[C@H]3[C@@H]1C[C@@H](O)[C@@H]2O [ESTRIOL]
